Measured values reported in the RNAGym collection of RNA variant scans (doi:10.1126/science.aae0568).
This sample holds only a part of the variants without activity.

B1: tRNA (parent)
chain: GUUCCGUUGGCGUAAUGGUAACGCGUCUCCCUCCUAAGGAGAAGACUGCGGGUUCGAGUCCCGUACGGAACG

Variants of: B1
Test: yeast fitness relative to wild type (ratio to wild type); higher = fitter; tRNA-Arg(CCU), competitive growth, 37 C, YPD
Procedure, shortened: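 Start and end populations of a pooled competition were compared by 100-nucleotide paired-end sequencing of gene amplicons. The Saccharomyces cerevisiae strains carried tRNA-Arg(CCU) gene variants at the native genomic locus, synthesised with a 3% per-site mutation rate at 69 sites, and competed in YPD at 37°C for 24 hours in six parallel replicates. Darwinian fitness relative to wild type was based on the change in genotype frequencies. Genotypes required ≥ 100 starting reads, and estimates < 0.5 were set to 0.5.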

Compared with U7C C49U, U7C G12A C31U G52A is lower in yeast fitness: 0.873 for the first, no more than 0.5 for the second.

First: G6C G48C
Second: G6C C30U U59G C61A
The yeast fitness of the first is higher: 0.837 for the first, 0.575 for the second.

Compared with U7A G23C C33G C46U U64C, U7C A14C A65G A70C is lower in yeast fitness: 0.579 for the first, no more than 0.5 for the second.

Going from U7A G9C G17C G48A G63A to G6C C61G G68A, the yeast fitness falls from 0.584 to no more than 0.5.

Compared with U7A G25U U32A G41A C61U, G6C U47C C61U is lower in yeast fitness: 0.589 for the first, 0.533 for the second.

Going from U7A U16C A21U U26A to G6C A42G A70U, the yeast fitness rises from 0.537 to 0.548.

Going from G6C A45G G58A to U7A G17A, the yeast fitness rises from 0.607 to 0.731.

U7C A37C A40C A45U A57C A70C and G6C C22U C24G C27U C29A C30U C31G A70C cannot be ordered by yeast fitness: no more than 0.5 for the first, no more than 0.5 for the second.

First: U7C A15G G18C
Second: U7A G67U
The yeast fitness of the first is lower: no more than 0.5 for the first, 0.771 for the second.

Compared with U7C C29U, U7C C29G is lower in yeast fitness: 0.754 for the first, 0.677 for the second.

U7A C27U C29U G58A G68A and G6U C27U G56A C61U cannot be ordered by yeast fitness: no more than 0.5 for the first, no more than 0.5 for the second.

G6C C11U C27G G41C C61A and U7A A15G G23A G51A C55A C66U cannot be ordered by yeast fitness: no more than 0.5 for the first, no more than 0.5 for the second.

Going from G6C C31G C33G U47C G51A C66U to G6C C24U C49U G56C, the yeast fitness rises from no more than 0.5 to 0.52.

U7A A15U A40G and U7A U8A G25A G67C cannot be ordered by yeast fitness: no more than 0.5 for the first, no more than 0.5 for the second.

Compared with U7A A20G G23A G44A G52C, G6C G17A A36U C46A C66A is higher in yeast fitness: no more than 0.5 for the first, 0.512 for the second.

U7A U8A G10C C27G C34G A45C G68U and U7A G17C C24G C29A G58C A69C cannot be ordered by yeast fitness: no more than 0.5 for the first, no more than 0.5 for the second.

U7A U26G U32G A42U A45G A69U and G6C C22A G41A G44C C49U cannot be ordered by yeast fitness: no more than 0.5 for the first, no more than 0.5 for the second.

Going from U7C U8A C62U to U7C C46U C61A G67A, the yeast fitness rises from no more than 0.5 to 0.561.

U7A G9C A14G G17C G48A and G6C C24G C34U U53C C55G C62A A70U cannot be ordered by yeast fitness: no more than 0.5 for the first, no more than 0.5 for the second.

U7A C30G A57U G58A and U7A G10C C22U C27G C61A C62U A65U A69C cannot be ordered by yeast fitness: no more than 0.5 for the first, no more than 0.5 for the second.

U7A A20G C31U A57C G67C and U7A U19C C27G A43U U47A A65U G67C cannot be ordered by yeast fitness: no more than 0.5 for the first, no more than 0.5 for the second.

Going from G6C U7C G9C to U7A A36C, the yeast fitness rises from no more than 0.5 to 0.512.

First: G6C G38A
Second: G6C A42U
The yeast fitness of the first is higher: 0.84 for the first, 0.739 for the second.

First: U7A A20C C29U C33G
Second: U7C A20U A40C C46U C55G A70U
The yeast fitness of the first is higher: 0.638 for the first, 0.582 for the second.

U7C C11G U32G and U7A C27U C55U cannot be ordered by yeast fitness: no more than 0.5 for the first, no more than 0.5 for the second.

Compared with U7C C34U C49A G56C C62A A65C, U7A G41C U54A is higher in yeast fitness: no more than 0.5 for the first, 0.588 for the second.

U7A A15G G23C C33G G63A and G6C C22U C24G C27U C29A C30U C31G G58A cannot be ordered by yeast fitness: no more than 0.5 for the first, no more than 0.5 for the second.

Compared with U7C C30U, G6C U16G C27U is lower in yeast fitness: 0.826 for the first, no more than 0.5 for the second.

Going from U7A G12A U64A to U7A G52A, the yeast fitness rises from no more than 0.5 to 0.582.

U7A C11U A36U and U7A G17A C29U cannot be ordered by yeast fitness: no more than 0.5 for the first, no more than 0.5 for the second.

Compared with G6C U28G, G6C C11G A15C G25C C27G C30G G38C A70G is lower in yeast fitness: 0.644 for the first, no more than 0.5 for the second.

G6C A37G A43C C62U and U7C A14G A20C A57G cannot be ordered by yeast fitness: no more than 0.5 for the first, no more than 0.5 for the second.

Going from U7A C11G C27U A37C G51C G67U to U7A U26C U64A, the yeast fitness falls from 0.504 to no more than 0.5.

Compared with U7C C33G A40G, U7C A42U A70U is higher in yeast fitness: no more than 0.5 for the first, 0.584 for the second.

Compared with G6C U7G C24U C27A A57G, U7G A15C C24U A43G G51A U54C G67C is higher in yeast fitness: no more than 0.5 for the first, 0.78 for the second.

U7A C55A A65C and U7A C11G A36U A57C cannot be ordered by yeast fitness: no more than 0.5 for the first, no more than 0.5 for the second.

Going from U7C U26A to U7C U26G, the yeast fitness falls from 0.777 to 0.649.

Compared with U7A G10A C60U, U7C C62U is higher in yeast fitness: 0.607 for the first, 0.802 for the second.

Going from U7C C62G to G6C C24U G38C A40G, the yeast fitness falls from 0.61 to no more than 0.5.

Compared with U7C C22G C24A G25C C66G, U7A C34G U53C is higher in yeast fitness: no more than 0.5 for the first, 0.726 for the second.

U7C G17A C55A and U7C A20G C24U C49A G67C cannot be ordered by yeast fitness: no more than 0.5 for the first, no more than 0.5 for the second.

Going from G6C G41C C62U to G6C A65U, the yeast fitness rises from no more than 0.5 to 0.917.

Going from U7A A40C C60A to U7C C11A, the yeast fitness rises from 0.543 to 0.556.

U7A A20G G23A U26G C66A and G6C C33U G52A cannot be ordered by yeast fitness: no more than 0.5 for the first, no more than 0.5 for the second.

U7C C33U G67A and U7G A20G C27U C49G G52C A70G cannot be ordered by yeast fitness: no more than 0.5 for the first, no more than 0.5 for the second.

First: U7C G48C
Second: U7C G48A
The yeast fitness of the first is lower: 0.828 for the first, 0.884 for the second.

Compared with G6C G23A C34G, G6C C62A is higher in yeast fitness: no more than 0.5 for the first, 0.798 for the second.

Compared with U7A U16C G17A C29U C31A G58A, G6C G56A G67A is higher in yeast fitness: no more than 0.5 for the first, 0.588 for the second.

U7C G9A U13C A21U G56A and U7A G9A U13A A43G G56A cannot be ordered by yeast fitness: no more than 0.5 for the first, no more than 0.5 for the second.

Going from U7A G23A A42G C62U to U7C G68A, the yeast fitness rises from no more than 0.5 to 0.87.

G6C C34U A43G G48A A57G and G6C G23A A70U cannot be ordered by yeast fitness: no more than 0.5 for the first, no more than 0.5 for the second.

G6C C11G A21G C29G A40C and U7A G17A C30A A65C cannot be ordered by yeast fitness: no more than 0.5 for the first, no more than 0.5 for the second.

G6C C29G U35C A57G and U7C G18A G41A A42C G50C A70G cannot be ordered by yeast fitness: no more than 0.5 for the first, no more than 0.5 for the second.

First: U7C A40G A42G G48A G56C
Second: G6C C49G
The yeast fitness of the first is lower: no more than 0.5 for the first, 0.776 for the second.

Going from G6C A37U C49U A69U to G6C G17A C30U A42C G52C G63A A65U, the yeast fitness falls from 0.585 to no more than 0.5.

First: U7A C11U A36U A57C
Second: U7C G41A A42C G50C
The yeast fitness of the first is lower: no more than 0.5 for the first, 0.592 for the second.

Compared with U7A U16C A65U, U7A C27U G52C G68C is lower in yeast fitness: 0.688 for the first, no more than 0.5 for the second.

U7C C11A C27G A57G and U7A G10A A14G G41C A42U C46A C61G cannot be ordered by yeast fitness: no more than 0.5 for the first, no more than 0.5 for the second.

U7A A15G C34G and U7C C11U A37C cannot be ordered by yeast fitness: no more than 0.5 for the first, no more than 0.5 for the second.

First: G6C G23C C24A G52A C55U
Second: U7A A36G C60A
The yeast fitness of the first is lower: no more than 0.5 for the first, 0.533 for the second.

First: U7C G38A G50A G58A U59A
Second: U7A G10A G41U C49U
The yeast fitness of the first is lower: 0.579 for the first, 0.615 for the second.

G6C G56A C60G and U7A C46A G68U cannot be ordered by yeast fitness: no more than 0.5 for the first, no more than 0.5 for the second.

U7G A15C U16A C33G A37C C49A U53C and U7C G17A C62U cannot be ordered by yeast fitness: no more than 0.5 for the first, no more than 0.5 for the second.

Going from U7A A14G to U7C A43G U47C U59C, the yeast fitness falls from 0.709 to no more than 0.5.

G6C A40C A45C and U7A G9C G12A G17C G48A cannot be ordered by yeast fitness: no more than 0.5 for the first, no more than 0.5 for the second.

Going from G6C C60G A65U to G6C C11G A15G G68C, the yeast fitness rises from no more than 0.5 to 0.503.

Going from U7A U16A A21G C29G C34A A65U C66U to U7A G56A, the yeast fitness rises from no more than 0.5 to 0.673.

G6C U26C A43C A57G C66U and U7A G44C G63A cannot be ordered by yeast fitness: no more than 0.5 for the first, no more than 0.5 for the second.

U7A G12A C49U C62G and U7A A14C A20G C27U A45U G67A cannot be ordered by yeast fitness: no more than 0.5 for the first, no more than 0.5 for the second.

Going from G6C U8A to G6C C11A C22U, the yeast fitness falls from 0.674 to 0.573.

U7A A36C G51C G63A and U7A C27U A57U A65C cannot be ordered by yeast fitness: no more than 0.5 for the first, no more than 0.5 for the second.

Going from U7A U19G A70G to U7C A15U A69U, the yeast fitness rises from no more than 0.5 to 0.527.

U7A G23C C31U and U7A U8C C29U cannot be ordered by yeast fitness: no more than 0.5 for the first, no more than 0.5 for the second.

U7C G9A U13C A21U G38C C46A and G6C C22A A57U cannot be ordered by yeast fitness: no more than 0.5 for the first, no more than 0.5 for the second.

U7A A14U A36U G50C U54A G56A C61A and U7A A42U A45G A57C A69U cannot be ordered by yeast fitness: no more than 0.5 for the first, no more than 0.5 for the second.

Going from U7C C27U to G6C C11G A14U C22U G44A C55A G63A, the yeast fitness falls from 0.875 to no more than 0.5.

U7C A14G A43U C49G and U7G A14U U19A C22U C61A cannot be ordered by yeast fitness: no more than 0.5 for the first, no more than 0.5 for the second.

U7A G12A G18U C31U C49G and U7C C49A C62U A70U cannot be ordered by yeast fitness: no more than 0.5 for the first, no more than 0.5 for the second.

U7A C33A G50A C61G and G6C C30A A45G C55G A57U C62G U64C cannot be ordered by yeast fitness: no more than 0.5 for the first, no more than 0.5 for the second.

Compared with G6C C22G, G6C A42C A43U is lower in yeast fitness: 0.761 for the first, no more than 0.5 for the second.

Going from U7G A40U to U7C C33G, the yeast fitness falls from 0.985 to 0.58.

Compared with U7C U64A, U7C A45C A70G is lower in yeast fitness: 0.923 for the first, no more than 0.5 for the second.

Going from U7A A20C A21G G23A to U7A A15U A40G G48A G68C, the yeast fitness falls from 0.65 to no more than 0.5.

For U7C G41A A42C G50C G67C, the yeast fitness was no more than 0.5.
